Activity calls are given as the source filed them. The rule behind the calls is not given here.
Experiments:
[1] = molecular target: von Hippel-Lindau disease tumor suppressor/AKT (Homo sapiens) (UniProt P31751+Q9Y243+P31749+P40337); assay: Protac activity at VHL/AKT in human BT-474 cells assessed as reduction in total AKT protein level at 1 to 10 uM measured after 24 hrs by Western blot analysis; type: cell-based; conditions: dose 1-10 µM
In short: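 BT474 cells treated 24 h at 1, 5 or 10 μM, alongside AZD5363 (1 μM) and the matching E3 ligand VHL-1 or pomalidomide (1 μM). Lysates in urea/SDS sample buffer were run on 4–12% Bis-Tris gels and blotted to PVDF. Blots probed for total AKT, P-AKT S473, P-PRAS40 T246 and P-S6 S240/244, with β-actin loading control and chemiluminescent detection.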

[2] = Protac activity at CRBN/AKT in human BT-474 cells assessed as reduction in AKT protein level at 1 to 10 uM measured after 24 hrs by Western blot analysis; conditions: dose 1-10 µM

SMILES | Activity [1] | Activity [2]
Cc1ncsc1-c1ccc(CNC(=O)[C@@H]2C[C@@H](O)CN2C(=O)[C@@H](NC(=O)COCCOCCOCCOCCOCC(=O)N2CCN(CC[C@H](NC(=O)C3(N)CCN(c4ncnc5[nH]ccc45)CC3)c3ccc(Cl)cc3)CC2)C(C)(C)C)cc1 | inactive | –
NC1(C(=O)N[C@@H](CCN2CCN(C(=O)CCCCCCNc3cccc4c3C(=O)N(C3CCC(=O)NC3=O)C4=O)CC2)c2ccc(Cl)cc2)CCN(c2ncnc3[nH]ccc23)CC1 (stereo partly specified) | – | inactive
Cc1ncsc1-c1ccc(CNC(=O)[C@@H]2C[C@@H](O)CN2C(=O)[C@@H](NC(=O)CCCC(=O)N2CCN(CC[C@H](NC(=O)C3(N)CCN(c4ncnc5[nH]ccc45)CC3)c3ccc(Cl)cc3)CC2)C(C)(C)C)cc1 | inactive | –
Cc1ncsc1-c1ccc(CNC(=O)[C@@H]2C[C@@H](O)CN2C(=O)[C@@H](NC(=O)CCOCCOCCOCCC(=O)N2CCN(CC[C@H](NC(=O)C3(N)CCN(c4ncnc5[nH]ccc45)CC3)c3ccc(Cl)cc3)CC2)C(C)(C)C)cc1 | inactive | –
NC1(C(=O)N[C@@H](CCN2CCN(C(=O)CCCCCCCNc3cccc4c3C(=O)N(C3CCC(=O)NC3=O)C4=O)CC2)c2ccc(Cl)cc2)CCN(c2ncnc3[nH]ccc23)CC1 (stereo partly specified) | – | inactive
Cc1ncsc1-c1ccc(CNC(=O)[C@@H]2C[C@@H](O)CN2C(=O)[C@@H](NC(=O)CCOCCOCCOCCOCCC(=O)N2CCN(CC[C@H](NC(=O)C3(N)CCN(c4ncnc5[nH]ccc45)CC3)c3ccc(Cl)cc3)CC2)C(C)(C)C)cc1 | inactive | –
Cc1ncsc1-c1ccc(CNC(=O)[C@@H]2C[C@@H](O)CN2C(=O)[C@@H](NC(=O)COCC(=O)N2CCN(CC[C@H](NC(=O)C3(N)CCN(c4ncnc5[nH]ccc45)CC3)c3ccc(Cl)cc3)CC2)C(C)(C)C)cc1 | Active | –
NC1(C(=O)N[C@@H](CCN2CCN(C(=O)CNc3cccc4c3C(=O)N(C3CCC(=O)NC3=O)C4=O)CC2)c2ccc(Cl)cc2)CCN(c2ncnc3[nH]ccc23)CC1 (stereo partly specified) | – | inactive
Cc1ncsc1-c1ccc(CNC(=O)[C@@H]2C[C@@H](O)CN2C(=O)[C@@H](NC(=O)CCOCCOCCOCCOCCOCCC(=O)N2CCN(CC[C@H](NC(=O)C3(N)CCN(c4ncnc5[nH]ccc45)CC3)c3ccc(Cl)cc3)CC2)C(C)(C)C)cc1 | inactive | –
Cc1ncsc1-c1ccc(CNC(=O)[C@@H]2C[C@@H](O)CN2C(=O)[C@@H](NC(=O)CCOCCC(=O)N2CCN(CC[C@H](NC(=O)C3(N)CCN(c4ncnc5[nH]ccc45)CC3)c3ccc(Cl)cc3)CC2)C(C)(C)C)cc1 | inactive | –
NC1(C(=O)N[C@@H](CCN2CCN(C(=O)CCNc3cccc4c3C(=O)N(C3CCC(=O)NC3=O)C4=O)CC2)c2ccc(Cl)cc2)CCN(c2ncnc3[nH]ccc23)CC1 (stereo partly specified) | – | inactive
Cc1ncsc1-c1ccc(CNC(=O)[C@@H]2C[C@@H](O)CN2C(=O)[C@@H](NC(=O)CCC(=O)N2CCN(CC[C@H](NC(=O)C3(N)CCN(c4ncnc5[nH]ccc45)CC3)c3ccc(Cl)cc3)CC2)C(C)(C)C)cc1 | inactive | –
Cc1ncsc1-c1ccc(CNC(=O)[C@@H]2C[C@@H](O)CN2C(=O)[C@@H](NC(=O)CCOCCOCCC(=O)N2CCN(CC[C@H](NC(=O)C3(N)CCN(c4ncnc5[nH]ccc45)CC3)c3ccc(Cl)cc3)CC2)C(C)(C)C)cc1 | inactive | –
Cc1ncsc1-c1ccc(CNC(=O)[C@@H]2C[C@@H](O)CN2C(=O)[C@@H](NC(=O)COCCOCC(=O)N2CCN(CC[C@H](NC(=O)C3(N)CCN(c4ncnc5[nH]ccc45)CC3)c3ccc(Cl)cc3)CC2)C(C)(C)C)cc1 | inactive | –
Cc1ncsc1-c1ccc(CNC(=O)[C@@H]2C[C@@H](O)CN2C(=O)[C@@H](NC(=O)COCCOCCOCC(=O)N2CCN(CC[C@H](NC(=O)C3(N)CCN(c4ncnc5[nH]ccc45)CC3)c3ccc(Cl)cc3)CC2)C(C)(C)C)cc1 | inactive | –
NC1(C(=O)N[C@@H](CCN2CCN(C(=O)CCCCNc3cccc4c3C(=O)N(C3CCC(=O)NC3=O)C4=O)CC2)c2ccc(Cl)cc2)CCN(c2ncnc3[nH]ccc23)CC1 (stereo partly specified) | – | Active

Source: ChEMBL document CHEMBL5046272, “Discovery of Potent, Selective, and In Vivo Efficacious AKT Kinase Protein Degraders via Structure-Activity Relationship Studies” (J Med Chem, 2022)
